High-throughput results deposited in PubChem BioAssay by several laboratories.
S1P3 antagonist – antagonists of human S1P3 receptor. Q99500. CHO S1P3 NFAT-BLA reporter, FRET fluorescence, antagonist mode. inhibition, % at 4.98 µM. hit rate 0.27% among 170,000;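 active = inhibition above the plate cutoff, the mean inhibition of test wells on that plate plus 3 SD, cut at about 28% in these data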;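 also: cells challenged with S1P at its EC80 of 0.8 µM; blue over green emission ratio from cleaved BLA substrate after 4 h stimulation; 0% = S1P-stimulated wells and 100% = unstimulated DMSO-only wells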
Target sequence (Q99500 whole entry, looked up): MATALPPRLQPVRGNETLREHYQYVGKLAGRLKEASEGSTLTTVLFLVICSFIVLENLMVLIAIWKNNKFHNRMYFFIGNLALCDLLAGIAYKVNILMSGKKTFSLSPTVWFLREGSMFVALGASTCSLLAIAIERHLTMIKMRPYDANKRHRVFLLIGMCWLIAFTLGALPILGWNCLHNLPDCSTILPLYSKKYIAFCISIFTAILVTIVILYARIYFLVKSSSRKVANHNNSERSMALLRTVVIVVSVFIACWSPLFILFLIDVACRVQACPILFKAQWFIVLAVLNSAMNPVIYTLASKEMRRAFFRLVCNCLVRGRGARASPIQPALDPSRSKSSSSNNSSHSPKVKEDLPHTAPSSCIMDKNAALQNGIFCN
L major viab – reduces viability of Leishmania major promastigotes | AID 1063 | inhibition, % at 10 µM | hit rate 9% among 200,000 | resazurin fluorescence viability; in the data active = inhibition above about 50%;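 also: promastigotes grown with compound for 44 hours at 28 °C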
S1P4 antag – antagonists of human S1P4 receptor | O95977 | S1P4-expressing cells, antagonist mode, reporter read-out | inhibition, % at 4.98 µM | hit rate 0.26% among 220,000; in the data active = inhibition above about 29%;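 also: 0% = wells stimulated with agonist and 100% = vehicle wells without agonist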
S1P4 agonist – activates the human S1P4 receptor; S1P4-expressing cell line, agonist reporter assay; activation, % at 4.98 µM; hit rate 0.35% among 220,000; AID 1509; in the data active = activation above about 11%;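 also: 0% = DMSO vehicle and 100% = reference agonist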
Mdm2 ligase inh – Mdm2 E3 ligase (human) inhibition; Q00987; cell-based MDM2 ubiquitination luciferase reporter, 2 h; 0 = plate control, 100 = twice control, blank-subtracted; signal enhancement, % at 5 µM; hit rate 0.11% among 210,000; AID 1230;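 active = signal enhancement of 30% or more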;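 also: luminescence tracks abundance of the self-degrading MDM2-luciferase fusion protein; higher signal means inhibition of MDM2 E3 ligase activity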
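Buffer or medium: Cells held in DMEM | Assay system: Stable mammalian line carrying autodegrading MDM2–luciferase fusion reporter | Quantity: 2000 cells/well | Times: 4 h settle plus 2 h compound, 37 °C | Doses: One concentration, 5 µM, with 0.2% DMSO | Technique: Luminescence with SteadyLite reagent, 15 min at room temperature | Benchmarks: Plate controls and plate blanks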
* marks the source's active call; other numbers are inactive results; nt = not tested or not shown. Shown is part of a subset that was picked to be rich in hits.

SMILES	S1P3 antagonist	L major viab	S1P4 antag	S1P4 agonist	Mdm2 ligase inh
CCSc1ccccc1C(=O)N=C1NC(=O)CC2C(=O)NCCN12 (stereo unspecified)	3	-7	-1	1	-28
COc1cc(/C=C2\SC(N3CCc4ccccc4C3)=NC2=O)cc(OC)c1OC	-20	54*	-8	0	-1
O=C(Nc1ccc(-c2noc(CCc3ccccc3)n2)cc1)c1cccnc1	27	50*	-15	1	-13
Cc1c(C=O)c2ccccc2n1CC(=O)NC(C)c1ccccc1 (stereo unspecified)	-19	-3	-22	2	-8
CCOc1ccccc1N(C(=O)c1ccco1)C(C(=O)NC1CCCC1)c1cccnc1 (stereo unspecified)	-7	-1	4	1	-8
COc1ccc(OC)c(NC(=S)NCCCN2CCOCC2)c1	-11	62*	-10	1	-15
COc1ccc(N2C(=O)CCC(C(=O)N3CCN(c4ccccn4)CC3)C2c2ccc(F)cc2)cc1 (stereo unspecified)	-18	0	8	0	-11
CCC(CC)N=C1NS(=O)(=O)c2cc([N+](=O)[O-])ccc21	7	99*	-11	1	-11
CCOC(=O)c1cccc(NC(=O)C2(S(=O)(=O)c3ccc(Cl)cc3)CC2)c1	7	4	-27	1	2
CCOC(=O)C1(Cc2cccc(OC)c2)CCN(Cc2ccccc2OC)CC1	1	20	-4	0	-19
O=c1oc2c(CN3CCCCC3)c(O)ccc2cc1-c1nc2ccccc2[nH]1	43	nt	nt	nt	nt
CC(C)(O)C#Cc1ccc(C(=O)NCc2ccccc2)s1	nt	-3	3	0	nt
O=C(CCCOc1ccc(Cl)cc1Cl)N1CCCc2ccccc21	nt	1	1	1	2
CCOC(=O)C1(Cc2ccc(OC)cc2)CCN(S(C)(=O)=O)CC1	-2	-4	-4	-1	5
COc1ccccc1CNC(=O)N[C@@H](Cc1ccccc1)C(=O)O	-39	-6	-9	0	-5
C#CC(=O)N(c1cccc(OC)c1)C(C(=O)NC1CCCC1)c1cccs1 (stereo unspecified)	nt	100*	30*	1	-47
COc1ccc(/C=C/C(=O)c2ccncc2)c2ccccc12	-1	98*	6	1	4
CCCN1C/C(=C/c2ccc3c(c2)OCO3)C(=O)/C(=C/c2ccc3c(c2)OCO3)C1	3	100*	-14	6	8
CCCCN(C)S(=O)(=O)c1ccc(C(=O)Nc2nnc(-c3cccs3)o2)cc1	-31	99*	-3	2	-16
Cc1ccc(C(C)C)c(OCC(O)CN2CCOCC2)c1 (stereo unspecified)	-15	88*	-15	0	-14
Cc1nc(SCC2(C)CC2(Cl)Cl)n[nH]1 (stereo unspecified)	-3	-8	-11	0	-6
N=c1n(CC(=O)c2cccc([N+](=O)[O-])c2)c2ccccc2n1Cc1ccccc1	-7	63*	-8	1	-63
CC(C)c1ccc(OCc2cccc(C(=O)N/N=C/c3cccnc3)c2)cc1	-3	16	1	6	34*
COc1cc2cc(C(c3nnnn3C(C)(C)C)N3CCC(C)CC3)c(=O)[nH]c2cc1OC (stereo unspecified)	nt	2	5	0	-5
O=S(=O)([N-]c1nc2ccccc2nc1-n1cc[n+](Cc2ccccc2)c1)c1ccc(Br)cc1	0	nt	-5	0	-4
SMILES	S1P3 antagonist	L major viab	S1P4 antag	S1P4 agonist	Mdm2 ligase inh
CCCn1c(C(=O)OC)cc2c1ccn2-c1ccc(F)cc1	nt	99*	-3	0	-12
O=c1c(Cl)c2oc3ccccc3nc-2c2ccccc12	-1	81*	-4	2	0
CCOC(=O)N1CCN(C(=O)C2CCN(S(=O)(=O)N3CCCC3)CC2)CC1	-70	0	-11	3	-11
COc1ccc(C=O)cc1COc1c(F)c(F)cc(F)c1F	nt	99*	-8	-2	-2
COc1ccc2[nH]c(=O)c(CN(Cc3cccs3)S(=O)(=O)c3c(C)ccc4nsnc34)cc2c1	nt	98*	7	0	-13
CCOC(=O)C1(Cc2cccc(F)c2)CCN(Cc2cnn(CC)c2C)CC1	4	69*	4	1	19
CCC(C)(C)NC(=O)CN(C(=O)CCC(=O)Nc1ccccn1)c1ccc(F)c(Cl)c1	nt	90*	-12	-1	-11
O=C(N1CCN(c2ccccc2)CC1)C12CC3CC(CC(C3)C1)C2	4	95*	-2	0	-16
COCCOC(=O)c1c(N)n(CCCN2CCOCC2)c2nc3ccccc3nc12	-4	nt	-11	3	2
CC1=CC(C)(C)Nc2ccc(OS(=O)(=O)c3ccc(C)cc3)cc21	nt	94*	-24	-2	-23
Cn1c(=O)c2c(ncn2CC(O)CNc2cccc(Cl)c2)n(C)c1=O (stereo unspecified)	-10	3	-7	1	-13
COc1c(F)c(F)c(C(=O)Nc2ccccc2N2CCN(C(=O)C(C)C)CC2)c(F)c1F	-6	51*	-4	-1	2
CN(C)C(=O)COc1ccc(Oc2ccccc2)cc1	6	-11	-11	2	-7
Cn1c(=O)c(C(=O)CN2CCOCC2)c(N)n(Cc2ccccc2)c1=O	16	2	-12	1	3
CN1CCC(N(C)C(=S)Nc2ccc(SC(F)F)cc2)CC1	2	76*	-6	2	-9
COc1ccccc1N(C(=O)NCc1ccccc1)C1=NCC(C)S1 (stereo unspecified)	-22	57*	22	0	-4
COc1ccc(C(CCN)Cc2ccccc2)cc1 (stereo unspecified)	-10	51*	12	1	-3
O=C1CN(C(=O)c2ccc(Br)o2)C(c2ccc(F)cc2)c2cc(F)ccc2N1 (stereo unspecified)	-10	95*	-15	2	6
O=[N+]([O-])c1ccc(N/N=C2/CCCCC2c2ccccn2)cc1 (stereo unspecified)	-2	98*	3	-2	-22
COc1ccc(OCCC(=O)Nc2nccs2)cc1	-21	-3	10	0	-6
CCOC(=O)C1=C(CSc2nc3ccccc3s2)NC(=O)NC1c1ccc(OC)cc1 (stereo unspecified)	nt	62*	-2	1	-4
COc1ccc(/C=C(/C#N)C(=O)Nc2ccccc2C)cc1C(=O)O	-2	59*	-13	-1	-5
Cc1ccc(N=Nc2c(N)[nH]n3c(=O)cc(-c4ccccc4)nc23)cc1	nt	94*	6	-3	-28
O=C(CSc1nncs1)NCCCc1ccccc1	-3	-5	-18	-1	-13
COc1ccc(OC)c(-c2cc(C(=O)Nc3c(C)nn(Cc4ccccc4)c3C)no2)c1	-10	37	12	-1	0
O=C(COC(=O)c1ccc(Cl)nc1)NCCC1=CCCCC1	-9	-2	13	1	-7
COc1ccc(O)c(C(=O)c2coc(=N)c(C(=O)Nc3ccc(SC(F)F)cc3)c2)c1	-5	83*	-7	0	-9
CC1(C)CN(c2ccccc2)N(C(=O)c2ccc(F)cc2)C1=O	nt	37	-18	-1	1
